EBI2 antag: EBI2 (human) antagonism; P32249; EBI2 beta-arrestin recruitment, luminescence, 7a,25-OHC stimulated; inhibition, % at 5 µM; 360,000 tested, 0.81% active; in the data active = inhibition above about 38%;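 note: enzyme fragment complementation signal reports receptor beta-arrestin coupling in cells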
APJ antagonist: blocks the human apelin receptor APJ | CHO-K1 APJ beta-arrestin complementation, luminescence | inhibition, % at 20 µM | 330,000 tested, 0.32% active;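 active = inhibition above about 40% at 20 µM, limit read from the data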;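 note: cells challenged with 10 nM apelin-13 agonist together with compound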
CXCR6 inh: blocks human CXCR6 beta-arrestin recruitment | O00574 | CHO-K1 PathHunter CXCR6 beta-arrestin, luminescence | inhibition, % at 20 µM | 360,000 tested, 0.36% active; in the data active = inhibition above about 34%, passing the limit was not always enough;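 note: antagonist mode with CXCL16 agonist at 10 nM final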
Target sequence (O00574 whole entry, looked up): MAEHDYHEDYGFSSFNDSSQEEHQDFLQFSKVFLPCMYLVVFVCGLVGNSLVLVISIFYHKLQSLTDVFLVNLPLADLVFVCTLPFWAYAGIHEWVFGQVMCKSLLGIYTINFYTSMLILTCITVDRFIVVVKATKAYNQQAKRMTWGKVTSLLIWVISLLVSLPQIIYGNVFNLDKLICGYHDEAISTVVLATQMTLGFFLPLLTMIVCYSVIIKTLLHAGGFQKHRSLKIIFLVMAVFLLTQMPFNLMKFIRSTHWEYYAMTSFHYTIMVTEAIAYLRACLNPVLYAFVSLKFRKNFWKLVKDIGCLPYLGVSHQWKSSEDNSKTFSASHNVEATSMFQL
CCR6 antag: CCR6 (human) receptor antagonism; P51684; CHO-K1 CCR6 PathHunter beta-arrestin, luminescence, CCL20-stimulated; 340,000 tested, 0.49% active; inhibition, % at 20 µM;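 active = compounds whose inhibition of the agonist-driven luminescence signal at 20 µM reaches about 50%, limit read from the data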;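 note: cells stimulated with CCL20 at 14 nM final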
APJ ag: activates the human apelin receptor APJ | P35414 | CHO-K1 APJ PathHunter beta-arrestin, luminescence; 0% DMSO wells, 100% apelin | activation, % at 20 µM | 330,000 tested, 0.11% active | AID 2520;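 active = activation more than six SD over the plate average, tested at 20 µM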
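Material: CHO-K1 APJ beta-arrestin complementation cell line; Input: cell density 1000 per well; Incubation: compound stimulation 90 min at 25 °C, detection 60 min; Signal: luminescence from split beta-galactosidase complementation, Galacton Star/Emerald II substrate; Controls: DMSO-only wells as negative, 10 nM Apelin-13 as positive control.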
APJ antag conf: APJ receptor antagonism confirmation; shares compounds with APJ antagonist; APJ beta-arrestin recruitment, luminescence, antagonist mode; inhibition, % at 20 µM; 950 tested, 66% active; in the data active = inhibition above about 50%
A number is an active result; i = inactive; nt = not tested or not shown. This is a sample that favours compounds with a hit; in the whole collection about 1.5% have one here.

SMILES	EBI2 antag	APJ antagonist	CXCR6 inh	CCR6 antag	APJ ag	APJ antag conf
CCN(CC)S(=O)(=O)c1cccc(N=Nc2c(O)c3ccccc3oc2=O)c1	i	40.3	i	58.9	i	i
COc1ccc2c(c1)C(=O)[C@H](O)[C@@H](c1ccc(OC)c(Br)c1)O2	nt	58	nt	62	i	103
CC(C)Oc1cccc(C(=O)NC(=S)Nc2cccc(C(F)(F)F)c2)c1	i	i	i	nt	i	nt
COc1cc(/C=N/NC(=O)c2ccc(NC(=O)C3CCCCC3)cc2)ccc1O	i	48	i	i	i	i
O=C(c1ccccc1)N(c1ccccc1)c1nccc2ccccc12	i	nt	i	i	nt	nt
NS(=O)(=O)c1ccc(N=Nc2ccc(O)c3ncccc23)cc1	i	48.7	48.3	63.7	i	86.7
O=C1NN(c2ccccc2)C(=O)/C1=C\c1ccc(-c2cc([N+](=O)[O-])ccc2O)o1	i	46	43	62	i	93
CCOc1cc(/C=C2\CCC/C(=C\c3cc(Cl)c(O)c(OCC)c3)C2=O)cc(Cl)c1O	i	58.3	59.8	51.2	i	110.7
O=C(c1ccc(Cn2cnnn2)cc1)N1CCCC(Nc2ccc(F)c(F)c2)C1 (configuration not stated)	i	i	i	i	i	nt
Cn1nnc2c[n+](CC(=O)c3ccc(Cl)cc3)cc(Br)c21	i	i	i	i	i	nt
CCSC1(SCC)N=C(N)C2(C#N)C(c3ccc(OC)c(OC)c3OC)C12C#N (configuration not stated)	i	51	i	58	i	72
Cc1nn(CC(=O)NCCCc2ccccc2)c(=O)c2cc3occc3n12	i	41	i	i	i	i
CCCCNC(=S)NNC(=O)CCn1nc(C)c(Br)c1C	i	64	i	i	i	125
COc1ccccc1Oc1cc(-n2nc(C)cc2C)ncn1	i	54	i	i	i	i
Cn1nnc(NC(=S)NC(=O)c2cccc3ccccc23)n1	i	51	i	i	i	86
Oc1cccc2ccc(/C=C/c3ccccc3Cl)nc12	i	46.4	i	i	i	81.7
Cc1cc(Cn2nnc3ccccc32)c(O)c(C(C)(C)C)c1	i	43	i	i	i	i
COc1ccc(S(=O)(=O)Cc2ccc(C(=O)NCc3ccccc3OC)o2)cc1	i	45	i	i	i	i
CN1CCCC(C#CC(O)(c2ccccc2)c2ccccc2)C1 (configuration not stated)	i	i	i	i	i	nt
NNc1ccc2c(C(F)(F)F)cc(C(F)(F)F)nc2n1	i	i	i	i	i	nt
CC(C)(C)N(Cc1ccccc1)C(=O)c1cc2ccccc2o1	i	45	i	i	i	i
Nc1nc(NCCCN2CCOCC2)nc(NCc2ccccc2)c1[N+](=O)[O-]	i	i	i	i	i	nt
COc1ccc(C2SCC(=O)N2c2nc3ccccc3s2)cc1 (configuration not stated)	i	44	i	i	i	i
COc1ccc(-c2oc3ccc(-c4cc(OC)c(OC)c(OC)c4)cc3c2C#Cc2ccccn2)cc1	i	i	i	i	i	nt
CC(C(=O)OCC(=O)c1cccc([N+](=O)[O-])c1)N1C(=O)C2C3CCC(C3)C2C1=O (configuration not stated)	i	58	i	55	i	53
SMILES	EBI2 antag	APJ antagonist	CXCR6 inh	CCR6 antag	APJ ag	APJ antag conf
CC1(O)CC(c2ccc(Cl)cc2)=NN1C(=O)c1ccc([N+](=O)[O-])cc1 (configuration not stated)	i	41	i	68	i	70
Cc1ccc(C(=O)CNc2cccc([N+](=O)[O-])c2)cc1	i	55	i	i	i	i
Cc1cc(O)ccc1C1(c2ccc(O)cc2C)OC(=O)c2ccccc21	i	i	i	i	i	nt
CN(C)CCN(Cc1ccco1)C(=O)c1cc2c(Cl)nc3ccccc3c2s1	i	41	i	i	i	69
COc1cccc2sc(N3CCN(C(=O)c4ccc([N+](=O)[O-])o4)CC3)nc12	i	i	i	i	i	nt
O=C(CN1C(=O)NC(Cc2c[nH]c3ccccc23)C1=O)NCCc1ccccc1 (configuration not stated)	i	i	i	i	i	nt
COc1cc(OC)cc(C(=O)N[C@H](C(=O)OCC(=O)c2ccc(C)c([N+](=O)[O-])c2)C(C)C)c1	i	48	i	50	i	51
Cc1ccc(S(=O)(=O)NCCC(=O)NCCc2ccc(S(N)(=O)=O)cc2)cc1C	i	i	i	i	i	nt
CC(C)NC(=O)C1(C)CCN1C(=O)C(c1ccccc1)c1ccccc1 (configuration not stated)	i	nt	i	nt	nt	nt
O=C(Nc1c(C(=O)N2CCCCC2)cnn1-c1ccccc1)c1ccccc1F	i	62	i	i	i	i
COC(=O)[C@]1(Cc2ccccc2)N[C@H](CN(C)C(=O)Nc2ccc(OC)cc2)[C@@H]2C(=O)N(C)C(=O)[C@@H]21	i	i	i	i	i	nt
NC(=O)c1sc2nc(-c3ccccc3)c3c(c2c1N)CCCC3	i	46.8	i	i	i	i
COc1ccccc1OCC(=O)N/N=C1/SCC(=O)N1Cc1ccccc1	i	i	i	i	i	nt
O=C/C(=C\Nc1ccc(S(=O)(=O)CCO)cc1)c1nc2cc(Cl)ccc2o1	i	105	i	i	i	i
N#Cc1c(N)n(CCCN2CCOCC2)c2nc3ccccc3nc12	i	43	i	i	i	i
Cc1ccc(SSc2cc(C)ccc2N)c(N)c1	i	45	i	i	i	127
O=C(c1ccc(Br)o1)N1CCN(c2ccccn2)CC1	i	i	i	i	i	nt
COc1cc(/C=C2\SC(=S)N(N(C)c3ccccc3)C2=O)ccc1O	i	56	i	i	i	95
CCNC(=S)NNc1nnc(-c2ccccc2)c(-c2ccccc2)n1	i	49	i	i	i	90
COc1cc(/C=C/C(=O)CC(=O)/C=C/c2ccc(O)c(OC)c2)ccc1O	i	62	i	66	i	93
O=C(c1ccco1)N(Cc1cccc(Cl)c1)C1CCS(=O)(=O)C1 (configuration not stated)	i	i	i	i	i	nt
CCOC(=O)c1cc(-c2cc(OC)c(OC)c(OC)c2)nc2c1c(=O)[nH]c(=O)n2Cc1ccccc1	i	55	i	i	i	i
COc1ccc(NC(=O)c2ccc(Br)c(S(=O)(=O)N3CCOCC3)c2)cc1	i	i	i	i	i	nt
CCc1noc(C)c1C(=O)OCC(=O)N(C)c1c(N)n(Cc2ccccc2)c(=O)[nH]c1=O	i	i	i	i	i	nt
COc1ccc(C)cc1NC(=O)CN1CCN(S(=O)(=O)c2ccc3ccccc3c2)CC1	i	i	i	i	i	nt
Oc1ccc(-c2nnc(Nc3cccc(O)c3)c3ccccc23)cc1	i	67	i	i	i	i
O=C(NNC(=O)c1nc2ccccc2[nH]1)OCc1ccccc1	i	i	i	i	i	nt
O=C(CN1CCN(S(=O)(=O)c2ccc(Cl)cc2)CC1)Nc1ccc2c(c1)OCO2	i	i	i	i	i	nt
O=C(COc1ccccc1)N1CCN(c2ccccc2)CC1	i	i	i	i	i	nt

High-throughput results: PubChem, Sanford-Burnham Center for Chemical Genomics
